Experimental data from ChEMBL document CHEMBL1126988, “Quinolone antibacterials containing the new 7-[3-(1-aminoethyl)-1- pyrrolidinyl] side chain: the effects of the 1-aminoethyl moiety and its stereochemical configurations on potency and in vivo efficacy” (J Med Chem, 1993).
In brackets after ≈: the same amount, converted by molar mass.

Experiments:
Format in all cases: functional
[1] = test system: Escherichia coli; assay: Antibacterial activity in vitro against Escherichia coli Vogel; details: Escherichia coli; read-out: MIC
In short: (§1)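 Standard microtitration broth assay against a panel of 10 Gram-positive and Gram-negative organisms. MIC read in µg/mL and averaged over multiple experiments.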

[2] = test system: Escherichia coli; assay: Antibacterial activity against Escherichia coli Vogel after oral administration in mouse; details: for ED50: Escherichia coli, po, read-out: PD50
[3] = test system: Escherichia coli; assay: Antibacterial activity against Escherichia coli Vogel after subcutaneous administration in mouse; details: Escherichia coli, sc; read-out: PD50
[4] = test system: Enterobacter cloacae; assay: Minimum inhibitory concentration in vitro against Enterobacter cloacae MA 2646; details: Enterobacter cloacae; read-out: MIC
[5] = test system: Enterococcus faecalis; assay: Minimum inhibitory concentration was evaluated in vitro against Enterococcus faecalis MGH-2; in short: as §1
[6] = test system: Klebsiella pneumoniae; assay: Minimum inhibitory concentration was evaluated in vitro against Klebsiella pneumoniae MGH2; details: Klebsiella pneumoniae; read-out: MIC; in short: as §1
[7] = test system: Providencia rettgeri; assay: Minimum inhibitory concentration was evaluated in vitro against Providencia rettgeri M1771; details: Providencia rettgeri; read-out: MIC; in short: as §1
[8] = test system: Pseudomonas aeruginosa; assay: Minimum inhibitory concentration was evaluated in vitro against Pseudomonas aeruginosa UI-18; details: Pseudomonas aeruginosa; read-out: MIC; in short: as §1
[9] = test system: Staphylococcus aureus; assay: Minimum inhibitory concentration was evaluated in vitro against Staphylococcus aureus H 228; in short: as §1
[10] = test system: Staphylococcus aureus; assay: Minimum inhibitory concentration was evaluated in vitro against Staphylococcus aureus UC 76; in short: as §1
[11] = test system: Streptococcus pneumoniae; assay: Minimum inhibitory concentration was evaluated in vitro against Streptococcus pneumoniae SV-1; in short: as §1
[12] = test system: Streptococcus pyogenes; assay: Antibacterial activity measured as mouse protection against Streptococcus pyogenes C 203 after subcutaneous administration; details: Streptococcus pyogenes, C 203, sc; read-out: PD50
[13] = test system: Streptococcus pyogenes; assay: Compounds were evaluated in vivo for antibacterial activity for mouse protection against Streptococcus pyogenes C 203 after oral administration; details: Streptococcus pyogenes, C 203, po; read-out: PD50
[14] = test system: Streptococcus pyogenes; assay: Minimum inhibitory concentration was evaluated in vitro against Streptococcus pyogenes C 203; in short: as §1
[15] = Enterococcus faecalis, read-out: MIC
[16] = Staphylococcus aureus, read-out: MIC
[17] = Streptococcus pneumoniae, read-out: MIC
[18] = Streptococcus pyogenes, read-out: MIC

| SMILES | MIC [1] [µg/mL] | ED50 [2] [mg/kg] | ED50 [3] [mg/kg] | MIC [4] [µg/mL] | MIC [5, 15] [µg/mL] | MIC [6] [µg/mL] | MIC [7] [µg/mL] | MIC [8] [µg/mL] | MIC [9, 16] [µg/mL] | MIC [10, 16] [µg/mL] | MIC [11, 17] [µg/mL] | ED50 [12] [mg/kg] | ED50 [13] [mg/kg] | MIC [14, 18] [µg/mL] | PD50 [2] [mg/kg] | MIC [5] [µg/mL] | MIC [9] [µg/mL] | MIC [10] [µg/mL] | MIC [11] [µg/mL] | MIC [14] [µg/mL] |
| --- | --- | --- | --- | --- | --- | --- | --- | --- | --- | --- | --- | --- | --- | --- | --- | --- | --- | --- | --- | --- |
| CCn1cc(C(=O)O)c(=O)c2cc(F)c(N3CCC(N)C3)c(OC)c21 (stereo not given) | 0.2 (≈ 0.572 µM) | 13 | 7 | 0.2 (≈ 0.572 µM) | 0.4 (≈ 1.14 µM) | 0.2 (≈ 0.572 µM) | 0.4 (≈ 1.14 µM) | 0.8 (≈ 2.29 µM) | 0.2 (≈ 0.572 µM) | 0.05 (≈ 0.143 µM) | 0.4 (≈ 1.14 µM) | 25 | 74 | 0.2 (≈ 0.572 µM) |  |  |  |  |  |  |
| NCC1CCN(c2c(F)c(N)c3c(=O)c(C(=O)O)cn(C4CC4)c3c2F)C1 (stereo not given) | 0.013 (≈ 0.0344 µM) | 12 | 1 | 0.025 (≈ 0.0661 µM) | 0.013 (≈ 0.0344 µM) | 0.025 (≈ 0.0661 µM) | 0.05 (≈ 0.132 µM) | 0.1 (≈ 0.264 µM) | 0.006 (≈ 0.0159 µM) | 0.003 (≈ 0.00793 µM) | 0.003 (≈ 0.00793 µM) | 0.6 | 11 | 0.003 (≈ 0.00793 µM) |  |  |  |  |  |  |
| CC1(CN)CCN(c2c(F)c(N)c3c(=O)c(C(=O)O)cn(C4CC4)c3c2F)C1 (stereo not given) | 0.2 (≈ 0.51 µM) |  | 1 | 0.1 (≈ 0.255 µM) | 0.025 (≈ 0.0637 µM) | 0.1 (≈ 0.255 µM) | 0.2 (≈ 0.51 µM) | 0.8 (≈ 2.04 µM) | 0.013 (≈ 0.0331 µM) | 0.003 (≈ 0.00765 µM) | 0.003 (≈ 0.00765 µM) | 1 | 8 | 0.013 (≈ 0.0331 µM) | 9 |  |  |  |  |  |
| CCn1cc(C(=O)O)c(=O)c2cc(F)c(N3CCC(N)C3)c(F)c21 (stereo not given) | 0.05 (≈ 0.148 µM) | 3 | 1 |  |  | 0.1 (≈ 0.296 µM) | 0.1 (≈ 0.296 µM) | 0.2 (≈ 0.593 µM) | 0.2 (≈ 0.593 µM) | 0.05 (≈ 0.148 µM) |  | 7 | 21 |  |  |  |  |  |  |  |
| CCNCC1CCN(c2nc3c(cc2F)c(=O)c(C(=O)O)cn3C2CC2)C1 (stereo not given) | 0.1 (≈ 0.267 µM) | 7 | 1 | 0.2 (≈ 0.534 µM) | 0.1 (≈ 0.267 µM) | 0.2 (≈ 0.534 µM) | 0.8 (≈ 2.14 µM) | 0.8 (≈ 2.14 µM) | 0.1 (≈ 0.267 µM) | 0.05 (≈ 0.134 µM) | 0.1 (≈ 0.267 µM) | 8 | 17 | 0.2 (≈ 0.534 µM) |  |  |  |  |  |  |
| CC(N)C1CCN(c2c(F)cc3c(=O)c(C(=O)O)cn(C4CC4)c3c2F)C1 (racemic) | 0.013 (≈ 0.0344 µM) | 2 | 0.3 | 0.013 (≈ 0.0344 µM) | 0.006 (≈ 0.0159 µM) | 0.013 (≈ 0.0344 µM) | 0.025 (≈ 0.0662 µM) | 0.4 (≈ 1.06 µM) | 0.013 (≈ 0.0344 µM) | 0.003 (≈ 0.00795 µM) | 0.006 (≈ 0.0159 µM) | 0.1 | 0.4 | 0.006 (≈ 0.0159 µM) |  |  |  |  |  |  |
| CCN[C@H](C)[C@H]1CCN(c2cc3c(cc2F)c(=O)c(C(=O)O)cn3C2CC2)C1 (mixture of isomers; form 2) | 0.2 | 13 | 2 | 0.2 |  | 0.4 | 0.8 | 6.3 |  |  |  | 1 | 8 |  |  | 0.1 | 0.1 | 0.025 | 0.05 | 0.05 |
| CCNCC1CCN(c2c(F)cc3c(=O)c(C(=O)O)cn(C4CC4)c3c2C(F)(F)F)C1 (stereo not given) |  | 5 | 2 |  |  |  |  |  |  | 0.025 (≈ 0.0566 µM) |  | 1 | 2 |  |  |  |  |  |  |  |
| CCNCC1CCN(c2cc3c(c(N)c2F)c(=O)c(C(=O)O)cn3C2CC2)C1 (stereo not given) | 0.1 (≈ 0.257 µM) | 90 | 3 | 0.1 (≈ 0.257 µM) | 0.05 (≈ 0.129 µM) | 0.4 (≈ 1.03 µM) | 0.8 (≈ 2.06 µM) | 1.6 (≈ 4.12 µM) | 0.2 (≈ 0.515 µM) | 0.025 (≈ 0.0644 µM) | 0.05 (≈ 0.129 µM) | 11 | > 100 | 0.1 (≈ 0.257 µM) |  |  |  |  |  |  |
| NC1CCN(c2c(F)cc3c(=O)c(C(=O)O)cn(C4CC4)c3c2F)C1 (stereo not given) |  | 1 |  | 0.025 (≈ 0.0716 µM) | 0.05 (≈ 0.143 µM) |  | 0.05 (≈ 0.143 µM) | 0.1 (≈ 0.286 µM) |  |  |  | 2 | 8 |  |  |  |  |  |  |  |
| O=C(O)c1cn(C2CC2)c2cc(N3CCNCC3)c(F)cc2c1=O [CIPROFLOXACIN] |  | 1 | 0.3 |  |  | 0.05 (≈ 0.151 µM) |  |  | 3.1 (≈ 9.36 µM) |  | 1.6 (≈ 4.83 µM) |  |  |  |  |  |  |  |  |  |
